Assay outcomes: PubChem, Broad Institute
Sampled rows, rich in hits. Any-hit rate of the full collection: about 3.5%.
HIV Env fusion = blocks HIV Env-driven cell-cell fusion. HeLa-JRFL Env/CEM21 cell fusion, luciferase. inhibition, % at 12.3 µM. 360,000 tested, 1.1% active. AID 651610;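 active means mean replicate inhibition score of at least 50 and every replicate individually at or above 50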;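 further: 0% = plate neutral controls and 100% = maraviroc near 300 nM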
FGF22 binding = binders of recombinant human FGF22 by thermal shift; Q9HCT0; SYPRO orange fluorescence; percent of sucrose octasulfate shift, DMSO zero; activity (Tm shift, normalised), % at 9.99 µM; 340,000 tested, 1.5% active; AID 651658;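 active means mean Tm shift, scaled 0 neutral to 100 positive control, at about 1.3% or above, every replicate too, limit read from the data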
Cneo AK release = causes C. neoformans cell lysis. 360,000 tested, 0.2% active. lysis activity, % at 15 µM. adenylate kinase release luminescence, 4 h; normalised: neutral wells 0, clomiphene wells 100;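 active means mean lysis activity across replicates of at least 80%, whatever share of replicates individually reach that level; inactive means mean lysis activity below 80%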
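Assay system: Cryptococcus neoformans yeast cells / Dosing: single-point compound dose / Timing: 4 h at 37 °C static, read 1 h later / Measured by: luminescence of released adenylate kinase using an AK detection reagent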
ERAP1 inh = blocks human ERAP1 aminopeptidase activity; Q9NZ08; recombinant ERAP1, Leu-AMC fluorescence, 60 min; inhibition, % at 10.7 µM; 340,000 tested, 0.15% active; AID 652197;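 active means mean replicate inhibition of at least 30%, or all replicates individually reaching that 30% level; inactive means mean below 30% and not every replicate reaching it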;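 further: 0% = neutral control wells and 100% = L-leucinethiol positive control wells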
Target sequence (Q9NZ08 whole entry, looked up): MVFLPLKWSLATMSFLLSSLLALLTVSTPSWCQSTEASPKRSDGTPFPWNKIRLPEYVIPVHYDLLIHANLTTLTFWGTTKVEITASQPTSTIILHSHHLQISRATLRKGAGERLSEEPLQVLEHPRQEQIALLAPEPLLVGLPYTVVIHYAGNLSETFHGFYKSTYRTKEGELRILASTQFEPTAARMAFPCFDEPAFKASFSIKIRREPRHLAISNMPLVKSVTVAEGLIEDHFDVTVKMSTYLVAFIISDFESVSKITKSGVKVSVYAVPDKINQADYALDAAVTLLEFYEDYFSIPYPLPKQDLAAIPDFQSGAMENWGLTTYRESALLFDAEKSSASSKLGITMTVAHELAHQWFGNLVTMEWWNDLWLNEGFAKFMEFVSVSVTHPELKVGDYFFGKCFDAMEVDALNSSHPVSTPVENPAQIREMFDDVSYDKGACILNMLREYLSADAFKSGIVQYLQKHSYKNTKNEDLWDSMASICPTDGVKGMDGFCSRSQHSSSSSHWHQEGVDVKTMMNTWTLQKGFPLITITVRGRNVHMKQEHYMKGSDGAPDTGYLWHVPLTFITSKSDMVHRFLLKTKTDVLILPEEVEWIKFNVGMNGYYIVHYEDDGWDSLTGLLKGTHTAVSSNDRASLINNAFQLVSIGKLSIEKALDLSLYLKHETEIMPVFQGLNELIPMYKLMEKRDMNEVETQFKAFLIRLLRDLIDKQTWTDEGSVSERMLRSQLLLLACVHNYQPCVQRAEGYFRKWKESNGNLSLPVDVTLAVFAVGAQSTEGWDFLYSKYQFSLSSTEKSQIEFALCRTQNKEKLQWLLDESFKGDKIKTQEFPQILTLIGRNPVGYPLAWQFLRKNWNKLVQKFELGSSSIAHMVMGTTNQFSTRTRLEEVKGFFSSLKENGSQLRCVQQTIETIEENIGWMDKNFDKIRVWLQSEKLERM
Ecoli rRNA inh = inhibitors of bacterial rRNA selective over humanized ribosomes. E. coli WT GFP vs humanized-ribosome RFP mutants, fluorescence, 24 h; active compounds read low; DMSO median 0, no signal -100. GFP signal change (wild-type ribosome), % (test concentration not listed). 350,000 tested, 1.6% active. AID 720706;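 active means significant combined selectivity score with lowered wild-type GFP, culture density cut under 30%, mutant RFP and density less affected; inactive means any of these conditions unmet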
PGC1a acetyl inh = lowers PGC1a acetylation signal in U2OS cells. 350,000 tested, 0.17% active. AlphaScreen anti-acetyl-lysine; with virally co-expressed GCN5 acetyltransferase. inhibition, % at 15.6 µM;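 active means every replicate shows inhibition of at least 40%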;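 further: 0% = neutral control wells and 100% = positive control wells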
* hit, by the source's call; · = no result given; [ ] = dose if it differs, or a comment.

SMILES	HIV Env fusion	FGF22 binding	Cneo AK release	ERAP1 inh	Ecoli rRNA inh	PGC1a acetyl inh
O=C(C[C@H]1C=C[C@H](NC(=O)Nc2cc(F)ccc2F)[C@@H](CO)O1)NCCCN1CCOCC1	21[16.7 µM]	0	121*	-2	4	5
Cn1c(=O)c2c(ncn2CC(=O)NC2CCCCC2)n(C)c1=O	10	0	-1	2	5	·
Cc1sc2ncnc(N3CCN(S(=O)(=O)c4ccc(Br)cc4)CC3)c2c1C	78*	0	-4	-1	-5	·
O=C(NCc1ccccc1)c1cc[n+](CC(=O)c2cccs2)cc1	19	0	1	1	1	6
COc1ccc(NS(=O)(=O)c2ccc(NC(=O)c3ccccc3Br)cc2)nn1	8	0	0	9	-26*	2
C[C@H](CO)N1C[C@H](C)[C@H](CN(C)S(=O)(=O)c2ccccc2)Oc2ccc(NS(=O)(=O)c3ccc(Cl)cc3)cc2CC1=O	56*[16.7 µM]	0	2	3	2	-3
Cc1cccc(C)c1OCc1n[nH]c(=S)n1-c1ccccc1	8	0	4	·	-29*	·
CC(=O)OC1C2CCC1C([N+]1(C)CCCCC1)CC2 (stereo not given)	6	0	·	35*	25	5
CC(Sc1nc2ccccc2c(=O)n1CC1CCCO1)C(=O)N(C)Cc1ccccc1 (stereo not given)	19	·	2	-3	-4	-3
COc1ccc(COC(=O)N/N=C(\C)CC(=O)Nc2ccc(Cl)cn2)cc1	-6	0	0	3	0	5
CC(C)(C)NC(=O)/C=C/c1ccc(C(F)(F)F)cc1	10	43*	·	-1	·	·
CCCc1nc2oc3ccccc3c(=O)c2c(=O)n1-c1ccc(C)cc1	-119	0	-1	6	-46*	12
O=C(NCC(=O)N1CCN(S(=O)(=O)c2ccccc2)CC1)c1ccc(Br)o1	·	0	-1	2	7	5
O=C(/C=C/c1ccc(Cl)cc1)NC1CC2CCC1C2 (stereo not given)	-3	0	-3	1	-50	-6
CC(=O)N1CCCCN2[C@H](CO)[C@H](c3ccc(Br)cc3)[C@H]2C1	·	0	-1	0	5	-1
Oc1ccc(Cl)cc1CNCc1ccc(F)c(F)c1	-8	0	-7	·	-11	-3
NCCCCc1ccc2ccc3cccc4ccc1c2c34	13	0	1	3	-19*	-6
Cc1nc2ccc(NC(=O)c3cc(S(=O)(=O)N(C)c4ccccc4)ccc3Cl)cc2s1	87*	·	·	·	·	·
Cn1c(SCC(=O)N2CCN(c3cccc(Cl)c3)CC2)nnc1-c1ccncc1	98*	·	0	·	·	-13
O=C(C(Cc1ccccc1)NS(=O)(=O)c1cccc2cccnc12)N1CCc2ccccc21 (stereo not given)	55*	0	2	·	-5	-17
COc1ccc(NC(=O)/C(C#N)=C/c2c(C)nn(-c3ccc(F)cc3)c2Cl)cc1OC	20	0	0	9	5	-3
COc1ccccc1NC(=O)CN1CCOCC1	5	0	-4	-1	6	6
Cc1nn(CCC(=O)NCc2ccc(N(C)C)cc2)c(=O)c2nn(-c3ccccc3)c(C)c12	26	0	6	4	3	3
CC(C(=O)Nc1ccccc1-c1ccccc1)N1CCN(Cc2ccccc2)CC1 (stereo not given)	-10	43*	·	-4	-38	-30
CN(C)/C=N/c1nc2ccc3c(c2s1)CCCC3	·	0	-1	-1	-26*	1
O=C(CCl)N(CCCNC(=O)C(F)(F)F)c1ccc([N+](=O)[O-])cc1	-15	0	9	-2	8	-15
COc1ccc(N2c3ccccc3CN(Cc3ccccc3)CC2Cc2cc(OC)c(OC)c(OC)c2)cc1 (stereo not given)	-6	44*	0	-2	-5	10
Cc1ccc(NC(=O)CN2CCOCC2)c(Br)c1	2	0	0	0	1	·
